hERG protect = hERG (human) protection from proarrhythmic block; Q12809; CHO-hERG, FluxOR thallium flux, dofetilide IC70 present; activation (rescue from dofetilide block), less the hit threshold, % at 10 µM; 310,000 tested, 0.51% active; AID 1511;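 active means activation above the mean of controls blocked by dofetilide plus 5 SD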;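 further: thallium influx through hERG after potassium depolarization seen as dye fluorescence rise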
KCNQ1 act = potentiators or activators of human KCNQ1 potassium channel | P51787 | CHO-K1 KCNQ1, thallium flux FluxOR fluorescence; stronger effect = higher value | B-score at 10 µM | 310,000 tested, 0.35% active;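 active means fluorescence ratio B-score, a plate-corrected score, at least three library SD, with initial intensity B-score within 5 SD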
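System: CHO-K1 cells stably expressing KCNQ1 / Medium: assay buffer for compound exposure, DMSO matched across wells / Reagent: thallium- and potassium-containing depolarizing buffer / Compound: one concentration, matched DMSO / Incubation: 20 min compound pretreatment at room temperature / Measured by: kinetic FluxOR fluorescence, 10 s baseline plus 110 s post-stimulus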
KCNK3 block = human KCNK3 channel inhibition, primary screen; AID 602410; CHO-KCNK3 thallium flux, FluxOR fluorescence; stronger effect = lower value; B-score at 10 µM; O14649; 340,000 tested, 0.84% active;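 active means B-score under library mean minus 4 SD, starting fluorescence ratio at most library mean plus 5 SD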;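 further: more negative B-score means stronger inhibition of thallium flux through KCNK3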
KCNK9 block = inhibitors of human KCNK9 two-pore domain potassium channel; 310,000 tested, 1.2% active; B-score at 10 µM; Q9NPC2; HEK293 KCNK9, FluxOR thallium flux fluorescence; stronger effect = lower value;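 active means ratio B-score over 3 SD below the library mean, with starting fluorescence within 5 SD of its mean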;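 further: negative B-score means less thallium flux so channel inhibition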
Target sequence (Q9NPC2 whole entry, looked up, the tested form may be a part): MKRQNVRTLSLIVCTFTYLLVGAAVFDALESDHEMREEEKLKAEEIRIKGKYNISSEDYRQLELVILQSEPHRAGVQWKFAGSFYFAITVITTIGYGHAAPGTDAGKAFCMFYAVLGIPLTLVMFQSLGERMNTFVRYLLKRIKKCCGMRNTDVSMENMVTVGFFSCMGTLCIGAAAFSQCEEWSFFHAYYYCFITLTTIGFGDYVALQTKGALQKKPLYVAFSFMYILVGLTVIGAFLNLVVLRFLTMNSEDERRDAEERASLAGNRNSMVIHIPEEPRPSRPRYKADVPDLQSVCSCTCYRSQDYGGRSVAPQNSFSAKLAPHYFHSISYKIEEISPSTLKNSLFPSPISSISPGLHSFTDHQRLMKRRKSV
KCNQ1 block = human KCNQ1 channel inhibition. 310,000 tested, 1.3% active. CHO-K1 KCNQ1, FluxOR thallium flux fluorescence; stronger effect = higher value. AID 2642. B-score at 10 µM. P51787;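 active means compounds whose thallium flux B-score, printed positive for inhibition, exceeds three library SD while starting fluorescence stays within three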;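 further: channel opened by potassium depolarization with thallium stimulus after 20 min compound exposure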
An asterisk follows results filed as active; i = inactive; . = no result given. This is a sample that favours compounds with a hit; in the whole collection about 3.1% have one here.

SMILES	hERG protect	KCNQ1 act	KCNK3 block	KCNK9 block	KCNQ1 block
Nc1cccc(S(=O)(=O)Nc2ccccc2)c1	-7	i	i	i	i
CCCCn1c(-c2csc3ccccc23)n[nH]c1=S	-11	i	i	i	i
COc1ccc(CN(C)C(=O)c2ccc(OCC(=O)Nc3cccc(C(F)(F)F)c3)c(OC)c2)c(OC)c1	-10	i	i	i	i
Cc1cccc(/C(N)=N/OC(=O)Cc2ccccc2)c1	-8	i	i	i	i
CC1(C)Cc2c(sc3[nH]c(=S)n(Cc4ccccc4)c(=O)c23)CO1	4.7*	34*	i	i	i
COc1cc2c(cc1OC)CN(C(=O)c1nn(Cc3ccccc3)c(=O)c3ccccc13)CC2	.	.	-9.3*	.	.
CN1C(=O)C2(OCC(C)([N+](=O)[O-])CO2)c2ccccc21 (configuration not stated)	8.6*	i	i	i	i
CCOC(=O)c1c(-c2ccccc2)nnn1-c1nc(OCC)nc(N2CCCCC2)n1	-23	i	-14*	i	i
CC(=O)c1cccc(OCC(=O)Nc2cccc(C(=O)Nc3c(C)n(C)n(-c4ccccc4)c3=O)c2)c1	.	.	i	.	.
CC(OC(=O)CCC1CCCC1)C(=O)Nc1ccccc1[N+](=O)[O-] (configuration not stated)	-6	i	i	i	i
O=c1c2cc(Cl)ccc2[nH]c(=S)n1Cc1cccs1	3	8*	i	i	i
COc1ccccc1N1C(=O)S/C(=C\c2cc(C)n(C)c2C)C1=O	-9	i	i	i	i
CCOc1ccccc1N(CC(=O)NCCSc1ccccc1)S(C)(=O)=O	-10	i	i	i	i
CC(C)n1c2ccccc2c2cc([N+](=O)[O-])ccc21	1	i	i	i	i
O=[N+]([O-])c1cc(S(=O)(=O)Nc2ccccc2)ccc1N1CCN(c2ccccc2)CC1	-5	i	i	i	i
CC(C)CC(=O)NC(NC(=S)Nc1sc2c(c1C#N)CCCC2)C(Cl)(Cl)Cl (configuration not stated)	-19	i	i	-7.4*	i
NS(=O)(=O)c1cccc(NC(=O)c2cc(=O)c3ccccc3o2)c1	-4	i	i	i	i
COC(=O)c1sc(NC(=O)COc2cccc3ccccc23)nc1C	9.0*	i	i	i	i
Cc1cc(NC(=O)COc2coc(CN3CCN(c4ccc(F)cc4)CC3)cc2=O)no1	-11	i	i	i	i
CCOC(=O)c1cc(CC)sc1NC(=O)Cc1ccccc1	-13	i	i	-7.6*	i
CCOc1ccc(S(=O)(=O)Nc2ccc(C(=O)N3CCCC3)cc2)cc1	-14	i	i	i	i
O=S(=O)(Nc1ccc(-n2cccc2)cc1)c1ccc(F)cc1	-6	i	i	i	i
CCSc1nc2cc(C(=O)OC)ccc2c(=O)n1CC	1	i	i	i	i
Cc1ccc(OCCN2C(=O)c3ccccc3C2=O)c([N+](=O)[O-])c1	-9	9*	i	i	i
O=C(COC(=O)CNC(=O)c1ccc(Cl)cc1Cl)Nc1ccc(N2CCOCC2)cc1	-12	i	i	i	i
O=C(Nc1ccccc1C(=O)O)c1ccc2c(c1)C(=O)N(c1cccc([N+](=O)[O-])c1)C2=O	7.0*	i	i	i	i
Fc1cccc2sc(Nc3nc4ccccc4s3)nc12	13*	i	i	i	i
COC(=O)c1ccc(Oc2nc(Nc3ccc(C)c(C)c3)nc(N(C)C)n2)cc1	-14	i	i	i	6*
